Bioassay records deposited in PubChem by several laboratories.
This is a sample that favours compounds with a hit; in the whole collection about 2.3% have one here.
Tb hexokinase: T. brucei hexokinase 1 inhibition; inhibition, % at 10 µM; recombinant TbHK1, G6PDH-coupled NADH A340; AID 1430; 220,000 compounds, 0.11% hits;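 active means inhibition of 50% or more in the single-dose primary screen; inactive means inhibition below 50%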
NPY-Y1 antag: antagonists of human neuropeptide Y receptor Y1; HEK293-CNG Y1 cells, membrane potential fluorescence; NPY at EC95, then isoproterenol; inhibition, % at 3.6 µM; 200,000 compounds, 1% hits;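 active means inhibition above the campaign mean inhibition of all tested compounds plus 3 SD, cut at about 20% in these data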;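 further: 0% = DMSO wells given NPY plus isoproterenol and 100% = isoproterenol alone without NPY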
Target sequence (P25929 whole entry, looked up): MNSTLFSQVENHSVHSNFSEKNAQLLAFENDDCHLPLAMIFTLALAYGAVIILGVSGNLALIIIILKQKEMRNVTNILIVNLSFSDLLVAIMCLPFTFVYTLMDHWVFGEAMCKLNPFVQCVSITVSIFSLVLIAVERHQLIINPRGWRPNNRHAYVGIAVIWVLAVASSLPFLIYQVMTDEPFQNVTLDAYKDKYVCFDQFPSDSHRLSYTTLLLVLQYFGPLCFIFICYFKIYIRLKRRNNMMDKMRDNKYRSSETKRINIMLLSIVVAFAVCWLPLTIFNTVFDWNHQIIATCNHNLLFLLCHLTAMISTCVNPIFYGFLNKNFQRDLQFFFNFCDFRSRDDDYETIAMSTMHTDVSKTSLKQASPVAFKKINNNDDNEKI
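System: HEK293 cells with Y1 receptor plus CNG channel / Probe or stimulus: NPY 25 nM then isoproterenol 1 µM plus Ro 20-1724 25 µM / Compound: one concentration, 3.6 µM, in 0.4% DMSO / Schedule: compound incubation 1 h at room temperature, readout 45 min post-stimulation / Measured by: membrane potential fluorescence / Read-out: % inhibition of NPY effect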
m-calpain inh: calpain II (pig) inhibition. purified calpain II, fluorogenic peptide substrate, 30 min. inhibition, % at 16 µM. AID 1236. 220,000 compounds, 0.37% hits;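 active means inhibition above about 50%, limit read from the data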
NPY2 pot ag: human NPY-Y2 potentiation or agonism, primary screen | 220,000 compounds, 0.45% hits | P49146 | activation, % at 3.6 µM | cells expressing NPY-Y2, potentiator/agonist read-out; in the data active means activation above about 27%;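 further: cells stimulated with NPY near EC25 plus isoproterenol at EC100; 0% = vehicle plus submaximal agonist and 100% = vehicle plus saturating agonist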
NPY-Y2 antag: NPY-Y2 (human) receptor antagonism; P49146; NPY-Y2 expressing cells, antagonist mode; inhibition, % at 2.7 µM; 140,000 compounds, 0.99% hits; AID 793; in the data active means inhibition above about 17%;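 further: 0% = vehicle with agonist challenge and 100% = reference antagonist with challenge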
NPY1 pot ag: potentiates or activates human NPY-Y1 receptor | AID 1304 | NPY-Y1 expressing cells, potentiator/agonist activation | 220,000 compounds, 0.37% hits | P25929 | activation, % at 3.6 µM; in the data active means activation above about 33%, passing the limit was not always enough;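 further: cells stimulated with NPY at EC10 then isoproterenol at EC100; 0% = low agonist plus stimulus and 100% = saturating agonist plus stimulus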
An asterisk follows results filed as active; i = inactive; nt = not tested or not shown.

SMILES	Tb hexokinase	NPY-Y1 antag	m-calpain inh	NPY2 pot ag	NPY-Y2 antag	NPY1 pot ag
NC(=O)Cn1cnc2nc3n(c2c1=O)CCC3	0	1	-24	10	nt	5
O=C(CSc1nnnn1-c1ccccc1)CSc1nnnn1-c1ccccc1	7	1	76*	8	3	0
Cc1noc(C)c1COC(=O)CNC(=O)c1cccc(F)c1	0	2	59*	-8	nt	-6
COc1cc(NS(=O)(=O)c2ccc(NC(=S)NC(=O)c3sc4ccccc4c3Cl)cc2)ncn1	-2	3	57*	3	2	-12
Cc1cc(-c2[nH]nc3c2C(c2ccc(Cl)cc2)C(C#N)=C(N)O3)c(C)s1 (configuration not stated)	-2	59*	10	-7	69*	-15
Clc1ccc(-c2cc(CSc3ccccc3)on2)cc1	5	8	-7	-3	15	-43
CCOC(=O)c1c(NC(=O)CSc2nnc(C)c(=O)[nH]2)sc2c1CCCC2	-10	14	-54	-26	13	7
O=[N+]([O-])c1ccc(-c2nc(-c3cccs3)c(-c3cccs3)[nH]2)cc1	-11	-17	-38	45*	-6	44*
Cc1ccn2c(Nc3ccccc3C)c(-c3ccccn3)nc2c1	-3	-3	-14	30*	nt	41*
CCOC(=O)C1CCCN(C(=O)CSc2ccc(NC(C)=O)cc2)C1 (configuration not stated)	1	-2	63*	7	nt	3
S=C(NCc1ccco1)N/N=C/c1ccc(Cl)cc1	-5	4	68*	-22	6	-16
c1ccc(CSc2nc3ccccc3[nH]2)cc1	-5	nt	-8	0	nt	4
CCn1c(/C=C/N(C(C)=O)c2ccccc2)[n+](CCCS(=O)(=O)[O-])c2cc(Cl)c(Cl)cc21	-13	1	37	-6	nt	-13
COc1ccc(NC(=O)C2=C(C)C(=O)OC23CCC(C)CC3)cc1Cl (configuration not stated)	-6	-6	11	58*	-1	48*
CCc1ccc(S(=O)(=O)NC(=S)NC2CCCCC2)cc1	-9	-1	-24	-11	nt	-40
COc1ccc2c(-c3ccccc3)cc(SCC(=O)NC3CCS(=O)(=O)C3)nc2c1 (configuration not stated)	-17	0	-13	-1	10	6
COc1ccc(S(=O)(=O)N2CCC(NC(=O)OCc3c(Cl)cccc3Cl)CC2)cc1	6	-2	65*	-3	-2	4
COc1ccccc1C(=O)C1CCCN(C(=O)CCn2cnnn2)C1 (configuration not stated)	-10	nt	-1	17	nt	18
O=C(O)c1ccccc1C(=O)Nc1ccc(Br)c(C(F)(F)F)c1	-6	nt	-15	-2	nt	-4
Cc1ccc(NC(=O)c2ccc(C(C)(C)C)cc2)cc1-n1cnnn1	-1	2	62*	-4	nt	-3
CC1C2=C(CCCC2=O)N(c2cccc3ccccc23)C2=C1C(=O)CCC2	-6	10	nt	-2	5	-33
CC(Sc1nc(N)c2c3c(sc2n1)CSC(C)(C)C3)C(=O)Nc1ccccc1 (configuration not stated)	-4	22*	-90	-16	53*	-12
CCCOc1ccc2ccccc2c1/C=N/n1c(C)nnc1-n1nc(C)cc1C	-6	29*	-32	0	26*	-17
Cc1ccc(C(=O)Nc2ccccc2N2CCN(C(=O)C(C)C)CC2)cc1	-4	14	15	4	4	10
O=C(O)CC(Cc1ccc(Cl)cc1)C(=O)Nc1ccc([N+](=O)[O-])cc1 (configuration not stated)	-14	6	69*	0	nt	-18
CCOC(=O)Cc1csc(NC(=O)Cn2c(=O)oc3ccccc32)n1	6	nt	-8	-4	nt	-2
COC(=O)N(NC(=O)C(O)(c1ccccc1)c1ccccc1)c1ccccc1	7	33*	21	-11	22*	-37
O=S(N1CCc2ccccc21)C12CC3CC(CC(C3)C1)C2 (configuration not stated)	-4	2	103*	9	nt	-6
COC(=O)c1ccccc1NC(=O)COc1ccc(S(=O)(=O)NC(C)C)cc1	-8	-2	11	-9	nt	2
